# In PubChem BioAssay:
# The source made the active and inactive calls.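 Rule for the calls: active = viability at or below 30% in both replicate assays; inconclusive = viability at or below 30% in just one of the two assays; inactive = the rest.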
# Experiment: HUVEC growth inhibition – cell-based, human, primary screen (AID 575);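 note: 100% = median of untreated cell wells with 0.1% DMSO on each plate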
# Settings: HUVEC proliferation, CellTiter-Glo luminescence, 72 h; at 10 µM; hits give low values
# Summary of the method: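 System: primary human umbilical vein endothelial cells; Quantity: 1250 endothelial cells in each well; Buffer or medium: supplemented EBM, 2% fetal bovine serum; Doses: one dose, 10 µM final, 0.1% DMSO; Incubation: 72 h compound incubation; Technique: ATP-based CellTiter-Glo luminescent read; Evaluation: percent of median DMSO-control luminescence; Controls: vehicle and MePR control wells.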
row,Compound,viability
1,Cc1cc2c(c(=O)o1)C(Cc1ccccc1)C(C#N)=C(N)O2 (stereo not given),87.2% (inactive)
2,O=C(C1CC1)N1CCC(c2nc(-c3ccc(S(=O)(=O)NCC4CCCO4)cc3)no2)CC1 (stereo not given),54.7% (inactive)
3,N#Cc1c(NC(=O)CSc2nc(N)cc(=O)[nH]2)sc2c1CCCCCC2,59.9% (inactive)
4,O=C(NCCCNC1CCCCC1)c1ccc(/C=N/O)nc1,92.4% (inactive)
5,CCOC(=O)CNC(=O)CSc1ncnc2c1cnn2Cc1ccccc1,54.5% (inactive)
6,CCn1nc(CC(=O)Nc2nnc(CC(=O)N3CCCCC3)s2)c2ccccc2c1=O,84.4% (inactive)
7,C/C(N)=C(/C#N)C(=O)COC(=O)c1cc(C)n(-c2ccc(F)cc2)c1C,49.4% (inactive)
8,COc1cc(CNc2ccc(N3CCOCC3)c(C(=O)O)c2)ccc1OCC(N)=O,97.4% (inactive)
9,Cc1oc(C(=O)O)cc1CSCc1cc(C(=O)O)c(C)o1,92.9% (inactive)
10,c1ccc(CN2C3=NCCCN3c3ccccc32)cc1,82.9% (inactive)
11,COc1ccc(OC)c(NC(=O)CSc2nc3ccccc3c(=O)n2CCNC(C)=O)c1,95.4% (inactive)
12,Cc1cccc(CS(=O)(=O)Cc2ccc(C(=O)NCC3CCCO3)o2)c1 (stereo not given),114% (inactive)
13,COc1ccccc1N1CCN(C(=O)c2oc3cc(C)c(C)cc3c2C)CC1,82.4% (inactive)
14,COc1cccc(NC(=O)COC(=O)c2ccco2)c1,97.6% (inactive)
15,COCCNC(=O)c1c(N)n(CCC2=CCCCC2)c2nc3ccccc3nc12,78.3% (inactive)
16,Cc1ccccc1C(=O)Nc1c(C(=O)N2CCCC2)cnn1-c1ccccc1,106% (inactive)
17,O=C(Cn1cnc2c(nnn2Cc2ccc(Cl)cc2)c1=O)NCC1CCCO1 (stereo not given),101% (inactive)
18,Cc1nc2ncnn2c(N2CCC(C(=O)NC3CCCC3)CC2)c1Cc1ccccc1,91.5% (inactive)
19,COCCn1nnnc1C(C(C)C)N1CCN(C(=O)c2ccco2)CC1 (stereo not given),99.2% (inactive)
20,CCOc1cc(-c2nc3ccccn3c2NCC2CCCO2)ccc1O (stereo not given),88.7% (inactive)

row,Compound,viability
1,O=C(Nc1ccccc1N1CCN(C(=O)c2ccc(Cl)cc2)CC1)c1cc2ccccc2o1,67.8% (inactive)
2,O=C(CCC(=O)N(c1cccc(F)c1)C(C(=O)NC1CCCC1)c1ccncc1)Nc1cccnc1 (stereo not given),97.1% (inactive)
3,COc1ccc(S(=O)(=O)N2CCSC2c2ccccc2)cc1 (stereo not given),79.9% (inactive)
4,CCCOC(=O)C1[C@H]2C(=O)N(CCCOC)C[C@]23C=C[C@H]1O3 (stereo not given in full),98.5% (inactive)
5,COc1cc2c(cc1OC)C(C)N(C(=O)c1cc3n(n1)C(C(F)(F)F)CC(c1ccco1)N3)CC2 (stereo not given),62% (inactive)
6,Cc1ccc(NC(=O)N2CCC(c3nc4c(nnn4Cc4cccc(Cl)c4)c(=O)[nH]3)CC2)cc1,61.8% (inactive)
7,Cc1nc(NCCNC(=O)c2ccco2)c2c(C)c(C)sc2n1,97.9% (inactive)
8,Cc1c(NC(=O)CSc2nnc3sc4ccccc4n23)c(=O)n(-c2ccccc2)n1C,106% (inactive)
9,COc1ccc(-c2nnc3sc(-c4c(OC)cccc4OC)nn23)cc1,62.6% (inactive)
10,COC(=O)c1ccccc1NC(=O)CSc1nnc(-c2ccncc2)o1,103% (inactive)
11,COc1ccc(Cl)cc1NC(=O)c1oc(C)nc1C,91% (inactive)
12,CCOC(=O)CC(=O)Nc1c(C)cc(C)cc1C,85% (inactive)
13,O=S(=O)(c1ccccc1)c1nc(-c2ccco2)oc1NCCCN1CCOCC1,84.6% (inactive)
14,O=C(COC(=O)c1ccc(S(=O)(=O)Nc2ccccc2)cc1)NCCN1C(=O)CSC1=O,100% (inactive)
15,Cc1cc(C)c(-c2cc(C(=O)Nc3c(C)n(C)n(-c4ccccc4)c3=O)[nH]n2)c(O)c1,97.5% (inactive)
16,COc1ccc(-c2nnc(SCC(=O)N3CCCCC3)o2)cc1OC,88.7% (inactive)
17,Cc1cc(Br)ccc1NC(=O)CCN1C(=O)c2ccncc2C1=O,86.1% (inactive)
18,CC1=C(C(=O)N2CCCCC2)C2(CCC(C)CC2)OC1=O (stereo not given),109% (inactive)
19,CCCN(CCC)S(=O)(=O)c1ccc(C(=O)Nc2nnc(-c3cccc(OC)c3)o2)cc1,8.23% (active)
20,CC(C)(C)c1cc(CCC(=O)N2CCNCC2)c(C(C)(C)C)cc1O,82.9% (inactive)
